# In ChEMBL document CHEMBL5042515, “Design and Evaluation of a Novel Peptide-Drug Conjugate Covalently Targeting SARS-CoV-2 Papain-like Protease” (J Med Chem, 2022):
# Active and inactive are the calls of the source. No cut-off for these calls is given here. *1 amine or outer side, *2 acyl side, *3 side chain or, on linkers, in order; H or OH if unused. Where a SMILES comes first, the peptide text is derived from it. Bridges are numbered along the chain shown (N, C = ends). [ ]: non-standard residue; d: D form. The star is where a group is joined. Met(S-mXyl) = C[S+](CC[C@H](N[*:1])C(=O)[*:2])Cc1cccc(C[*:3])c1; 5FAM = O=C1OC2(c3ccc(O)cc3Oc3cc(O)ccc32)c2ccc(C(=O)*)cc21; X2 = C[S+](CC[C@@H](N[*:1])C(=O)[*:2])Cc1cccc(C[*:3])c1; X1 = Cc1ccc(N*)cc1C(=O)NC(C)c1cccc2ccccc12
# Assays:
# [1] = Hemolytic activity against mouse erythrocyte at 0 to 60 uM for 1.5 hrs by microplate reader analysis; assay type: toxicity, cell-based; conditions: dose 0-60 µM
# How it was run: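 Fresh mouse erythrocytes washed and resuspended in PBS at 10^8/mL, then exposed to serial dilutions starting at 60 μM for 1.5 h at 37 °C. Supernatant hemoglobin read by absorbance. 0.1% Triton X-100 used as 100% control and PBS as blank; % hemolysis calculated relative to both.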
# HEK-293T [2] = test: Cytotoxicity against HEK293T cells assessed as inhibition of cell growth at 1.56 to 100 uM incubated for 24 hrs by MTT assay; assay type: toxicity, cell-based; conditions: human, dose 1.56-100 µM
# How it was run: (§1)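 A549 (RPMI-1640) or 293T (DMEM) cells with 10% FBS, plated overnight, then treated 24 h at 1.56–100 μM in medium with 5% FBS. MTT (5 mg/mL reagent) added for 4 h at 37 °C, dissolved in DMSO, absorbance read at 490 nm. DMSO-only control; at least three independent measurements.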
# A549 = test: Cytotoxicity against human A549 cells assessed as inhibition of cell growth at 1.56 to 100 uM incubated for 24 hrs by MTT assay; assay type: toxicity, cell-based; conditions: a549, 24 h, dose 1.56-100 µM; how it was run: as §1
# [3] = target: Replicase polyprotein 1ab (Middle East respiratory syndrome-related coronavirus (isolate UnitedKingdom/H123990006/2012) (Betacoronavirus England 1) (Humancoronavirus EMC)) (UniProt K9N7C7); test: Inhibition of MERS PLpro using LRGG-ACC as substrate upto 1000 uM preincubated for 60 mins followed by substrate addition and measured for 30 mins by enzymatic assay; conditions: dose microM <=1000, time 90.0 min
# [4] = Inhibition of SARS-CoV PLpro using LRGG-ACC as substrate preincubated for 60 mins followed by substrate addition and measured for 30 mins by enzymatic assay; design: species or system Severe acute respiratory syndrome-related coronavirus
# HEK293T = test: Covalent binding affinity to SARS-CoV-2 PLpro spiked in HEK293T cells lysate at 10 uM incubated for 1 hr by SDS gel analysis; assay type: subcellular; conditions: Severe acute respiratory syndrome coronavirus 2
# How it was run: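 293T cell lysate (300 μg protein) spiked with PLpro (5 μM), then treated with 10 μM FAM-labeled peptide. Labeling read as fluorescent bands on gel.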
# [5] = test system: Severe acute respiratory syndrome coronavirus 2; test: Binding affinity to SARS-CoV-2 PLpro assessed as covalent bond formation at Cys111 at 10 uM incubated for 1 hr by SDS-PAGE analysis
# [6] = test system: Severe acute respiratory syndrome coronavirus 2; test: Inhibition of SARS-CoV-2 PLpro using LRGG-ACC as substrate at <=1000 uM preincubated for 60 mins followed by substrate addition and measured for 30 mins by enzymatic assay; conditions: dose microM <=1000, time 90.0 min
# How it was run: (§2)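 Recombinant His-tagged SARS-CoV-2 PLpro (E. coli BL21(DE3), Ni-NTA then gel filtration) at 0.1 μM, preincubated 1 h at 37 °C with inhibitor diluted from 800 μM. Buffer: 50 mM HEPES pH 7.4, 0.1 mg/mL BSA, 5 mM DTT. Ac-LRGG-ACC substrate at 1 μM final. Fluorescence read at ex 355/em 460 nm for 30 min, at least three times; IC50 from curve fitting.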
# [7] = test system: Severe acute respiratory syndrome coronavirus 2; test: Binding affinity to SARS-CoV-2 PLpro assessed as covalent bond formation at 10 uM incubated for 1 hr by SDS-PAGE analysis
# How it was run: (§3)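 FAM-labeled peptides (10 μM) incubated with purified SARS-CoV-2 PLpro (5 μM) in PBS for 1 h. Covalent adduct detected by SDS gel analysis.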
# [8] = test system: Severe acute respiratory syndrome coronavirus 2; test: Covalent binding affinity to SARS-CoV-2 PLpro Cys111 at 30 uM for 4 hrs by In-gel trypsin digestion based MS-MS analysis
# How it was run: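 Peptide (30 μM) with PLpro (5 μM) in Tris buffer, 37 °C, 4 h. Conjugate band excised from 15% SDS-PAGE, destained with ammonium bicarbonate/acetonitrile and trypsin-digested overnight at 16 °C. Peptides extracted in 50% acetonitrile/0.5% formic acid for MS/MS mapping of the modified residue.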
# HEK-293T [9] = test: Antiviral activity in HEK293T cells co-transfected with plasmids encoding Renilla luciferase, Firefly luciferase is driven by IFN-beta promoter, MAVS assessed as recovery of suppressed IFN-beta promoter activity at 10 to 100 uM by Dual-Luciferase reporter assay relative to control; assay type: functional, cell-based; conditions: Homo sapiens, dose 10-100 µM
# How it was run: (§4)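 HEK293T cells co-transfected with Renilla luciferase reference, IFN-β promoter-driven firefly luciferase, MAVS and SARS-CoV-2 PLpro, then treated with conjugate. Activity scaled to the ISG15-plasmid positive control set as 100%; blank plasmid as negative control; unpaired two-tailed t-test.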
# [10] = Drug uptake in human HeLa cells at 10 uM for 4 hrs by tryphan blue staining based flow cytometry relative to control; assay type: ADME, cell-based
# HEK-293T [11] = test: Antiviral activity against HEK293T cells co-transfected with plasmids encoding Myc-tagged ISG15, E1/E2/E3 ubiquitin ligases, SARS-CoV-2 PLpro fused with EGFP assessed as recovery of intracellular ISGylation level incubated for 24 hrs by immunoblot analysis; assay type: functional, cell-based; conditions: Homo sapiens
# How it was run: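 HEK293T cells co-transfected with Myc-ISG15, E1/E2/E3 ligases and EGFP-fused SARS-CoV-2 PLpro, then kept 24 h at 37 °C in DMEM with 5% FBS plus conjugate. Lysates BCA-normalised, 30 μg per lane. Western blot probed with anti-ISG15, anti-GFP and anti-GAPDH (1:1000), ECL detection.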
# [12] = test system: Severe acute respiratory syndrome coronavirus 2; test: Covalent binding affinity to SARS-CoV-2 PLpro assessed as reaction efficiency at 0 to 25 uM for 2 hrs by SDS-PAGE analysis; conditions: dose 0-25 µM
# How it was run: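 Purified SARS-CoV-2 PLpro (5 μM) incubated with peptide at 0, 2.5, 5, 10, 15, 20 and 25 μM in PBS (pH 7.4, 37 °C). Conjugation resolved on 15% SDS-PAGE.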
# [13] = test system: Severe acute respiratory syndrome-related coronavirus; test: Inhibition of SARS-CoV PLpro using LRGG-ACC as substrate at <=1000 uM preincubated for 60 mins followed by substrate addition and measured for 30 mins by enzymatic assay; conditions: dose microM <=1000, time 90.0 min
# [14] = test system: Severe acute respiratory syndrome coronavirus 2; test: Covalent binding affinity to SARS-CoV-2 PLpro by SDS-PAGE analysis
# [15] = Inhibition of SARS-CoV-2 PLpro using LRGG-ACC as substrate preincubated for 60 mins followed by substrate addition and measured for 30 mins by enzymatic assay; design: species or system Severe acute respiratory syndrome coronavirus 2; how it was run: as §2
# [16] = test system: Severe acute respiratory syndrome coronavirus 2; test: Covalent binding affinity to SARS-CoV-2 PLpro assessed as reaction efficiency at 10 uM for 1 hr by SDS-PAGE analysis; how it was run: as §3
# [17] = test system: Severe acute respiratory syndrome coronavirus 2; test: Covalent binding affinity to SARS-CoV-2 PLpro assessed as reaction efficiency at 10 uM and incubated for 0.5 to 4 hrs by SDS-PAGE analysis; conditions: time 0.5-4 hrs, TDE = time-dependent effect
# How it was run: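 Peptide (10 μM) with purified SARS-CoV-2 PLpro (5 μM) in PBS, pH 7.4, 37 °C, sampled at 0.5, 1, 2, 3 and 4 h. Conjugate band resolved on 15% SDS-PAGE.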
# HEK-293T [18] = test: Antiviral activity in HEK293T cells co-transfected with plasmids encoding Renilla luciferase, Firefly luciferase is driven by IFN-beta promoter, MAVS assessed as recovery of suppressed IFN-beta promoter activity at 100 uM by Dual-Luciferase reporter assay; assay type: functional, cell-based; conditions: Homo sapiens; how it was run: as §4
smiles,measurement,setting,value
Cc1ccc(N)cc1C(=O)NC(C)c1cccc2ccccc12 (stereo not drawn),Activity,[1],Non-Toxic
same,Activity,HEK-293T [2],Non-Toxic
same,Activity,A549,Non-Toxic
same,inhibition,[3],inactive
same,IC50,[4],2.6 µM
Cc1ccc(NC(=O)CC[C@H](NC(=O)c2ccc3c(c2)C(=O)OC32c3ccc(O)cc3Oc3cc(O)ccc32)C(=O)N[C@H]2CSCc3cccc(c3)C[S+](C)CC[C@@H](C(=O)O)NC(=O)CNC(=O)[C@H](CCCNC(=N)N)NC(=O)[C@H](CC(C)C)NC2=O)cc1C(=O)NC(C)c1cccc2ccccc12 (stereo partly drawn) (5FAM-E(X1)CLRG[Met(S-mXyl)]-OH; thioether 2-6),Activity,HEK293T,Active
Cc1ccc(NC(=O)CC[C@H](NC(=O)c2ccc3c(c2)C(=O)OC32c3ccc(O)cc3Oc3cc(O)ccc32)C(=O)N[C@H]2CC[S+](C)Cc3cccc(c3)CSC[C@@H](C(=O)O)NC(=O)CNC(=O)[C@H](CCCNC(=N)N)NC(=O)[C@H](CC(C)C)NC2=O)cc1C(=O)NC(C)c1cccc2ccccc12 (stereo partly drawn) (5FAM-E(X1)[Met(S-mXyl)]LRGC-OH; thioether 2-6),Activity,HEK293T,Active
CC(C)C[C@@H]1NC(=O)[C@@H](N)CSCc2cccc(c2)C[S+](C)CC[C@@H](C(=O)O)NC(=O)CNC(=O)[C@H](CCCNC(=N)N)NC1=O (stereo partly drawn) (H-CLRG[Met(S-mXyl)]-OH; thioether 1-5),Activity,[5],Active
same,inhibition,[6],inactive
same,Activity,[7],Active
C[S+]1CC[C@@H](C(=O)O)NC(=O)CNC(=O)CNC(=O)[C@H](CCCNC(=N)N)NC(=O)[C@@H](N)CSCc2cccc(c2)C1 (stereo partly drawn) (H-CRGG[Met(S-mXyl)]-OH; thioether 1-5),Activity,[5],Active
same,inhibition,[6],inactive
same,Activity,[7],Active
Cc1ccc(NC(=O)CC[C@H](N)C(=O)N[C@H]2CSCc3cccc(c3)C[S+](C)CC[C@@H](C(=O)O)NC(=O)CNC(=O)[C@H](CCCNC(=N)N)NC(=O)[C@H](CC(C)C)NC2=O)cc1C(=O)NC(C)c1cccc2ccccc12 (stereo partly drawn) (H-E(X1)CLRG[Met(S-mXyl)]-OH; thioether 2-6),Activity,[1],Non-Toxic
same,Activity,[8],Active
same,Activity,HEK-293T [9],Dose-Dependent Effect
same,Activity,HEK-293T [2],Non-Toxic
same,Drug uptake,[10],Active
same,Activity,A549,Non-Toxic
same,Activity,HEK-293T [11],Dose-Dependent Effect
same,Activity,[12],Dose-Dependent Effect
same,inhibition,[3],inactive
same,inhibition,[13],Active
same,Activity,[14],Active
same,IC50,[15],8.63 µM
Cc1ccc(NC(=O)CC[C@H](N)C(=O)N[C@@H](CC(C)C)C(=O)N[C@@H](CCCNC(=N)N)C(=O)NCC(=O)NCC(=O)O)cc1C(=O)NC(C)c1cccc2ccccc12 (stereo partly drawn) (H-E(X1)LRGG-OH),Drug uptake,[10],Active
same,inhibition,[3],inactive
same,inhibition,[13],inactive
same,Activity,[14],inactive
same,IC50,[15],15.4 µM
Cc1ccc(NC(=O)CC[C@H](N)C(=O)N[C@H]2CC[S+](C)Cc3cccc(c3)CSC[C@@H](C(=O)O)NC(=O)CNC(=O)[C@H](CCCNC(=N)N)NC(=O)[C@H](CC(C)C)NC2=O)cc1C(=O)NC(C)c1cccc2ccccc12 (stereo partly drawn) (H-E(X1)[Met(S-mXyl)]LRGC-OH; thioether 2-6),Activity,[1],Non-Toxic
same,Activity,HEK-293T [2],Non-Toxic
same,Drug uptake,[10],Active
same,Activity,[16],Active
same,Activity,[17],Tde
same,Activity,A549,Non-Toxic
same,Activity,HEK-293T [11],Dose-Dependent Effect
same,Activity,[12],Dose-Dependent Effect
same,Activity,HEK-293T [18],inactive
same,inhibition,[3],inactive
same,Activity,[14],Active
same,IC50,[15],7.4 µM
same,IC50,[4],3.43 µM
CC(C)C[C@H](N)C(=O)N[C@H]1CSCc2cccc(c2)C[S+](C)CC[C@H](C(=O)O)NC(=O)CNC(=O)CNC1=O (stereo partly drawn) (H-LCGG[X2]-OH; thioether 2-5),inhibition,[6],inactive
CC(C)C[C@H](N)C(=O)N[C@@H](CCCNC(=N)N)C(=O)NCC(=O)NCC(=O)N[C@H]1CSCc2cccc(c2)C[S+](C)CC[C@@H](C(=O)O)NC(=O)[C@H](C)NC(=O)[C@H](C)NC(=O)[C@H](C)NC1=O (stereo partly drawn) (H-LRGGCAAA[Met(S-mXyl)]-OH; thioether 5-9),Activity,[5],Active
same,inhibition,[6],inactive
same,Activity,[7],Active
CC(C)C[C@H](N)C(=O)N[C@@H](CCCNC(=N)N)C(=O)NCC(=O)NCC(=O)N[C@H]1CC[S+](C)Cc2cccc(c2)CSC[C@@H](C(=O)O)NC(=O)[C@H](C)NC(=O)[C@H](C)NC(=O)[C@H](C)NC1=O (stereo partly drawn) (H-LRGG[Met(S-mXyl)]AAAC-OH; thioether 5-9),inhibition,[6],inactive
same,Activity,[7],Active
CC(C)C[C@H](N)C(=O)N[C@H]1CC[S+](C)Cc2cccc(c2)CSC[C@@H](C(=O)O)NC(=O)CNC(=O)CNC1=O (stereo partly drawn) (H-L[Met(S-mXyl)]GGC-OH; thioether 2-5),inhibition,[6],inactive
CC(C)C[C@@H]1NC(=O)[C@@H](N)CC[S+](C)Cc2cccc(c2)CSC[C@@H](C(=O)O)NC(=O)CNC(=O)[C@H](CCCNC(=N)N)NC1=O (stereo partly drawn) (H-[Met(S-mXyl)]LRGC-OH; thioether 1-5),inhibition,[6],inactive
C[S+]1CC[C@H](N)C(=O)N[C@@H](CCCNC(=N)N)C(=O)NCC(=O)NCC(=O)N[C@H](C(=O)O)CSCc2cccc(c2)C1 (stereo partly drawn) (H-[Met(S-mXyl)]RGGC-OH; thioether 1-5),inhibition,[6],inactive
same,Activity,[7],Active
